Experimental data as given in ChEMBL document CHEMBL4130438, “6,7-Seco-ent-Kauranoids Derived from Oridonin as Potential Anticancer Agents” (J Nat Prod, 2017).
Calls of active or inactive are those of the source. The rule behind the calls is not given here.

Tests used:
MGC-803 = test: Antiproliferative activity against human MGC803 cells after 72 hrs by MTT assay; type: functional, cell-based; conditions: MGC-803, 72 h
Method in brief: (§1)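 Cells pre-incubated 24 h at 37 °C, 5% CO2 in 96-well plates, then exposed to a range of compound concentrations (DMSO ≤0.25%) for 72 h. Viable cells read by MTT colour at 570 nm. Performed in quadruplicate, repeated three times. IC50 reported as means ± SD, n = 3.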

MCF7 [1] = test: Antiproliferative activity against human MCF7 cells after 72 hrs by MTT assay; type: functional, cell-based; conditions: MCF7, 72 h; method in brief: as §1
Bel-7402 [2] = test: Antiproliferative activity against human Bel7402 cells after 72 hrs by MTT assay; type: functional, cell-based; conditions: Bel-7402, 72 h; method in brief: as §1
K562 = test: Antiproliferative activity against human K562 cells after 72 hrs by MTT assay; type: functional, cell-based; conditions: K562, 72 h; method in brief: as §1
Bel-7402 [3] = test: Cytotoxicity against human Bel7402 cells assessed as decrease in cell viability after 24 hrs by LDH release assay; type: functional, cell-based
Method in brief: (§2)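 MCF-7 and Bel-7402 cells seeded at ~5 × 10^3 per well for 24 h, then exposed to compounds. LDH released into the medium measured with CytoTox-ONE reagent (10 min, ambient temperature) followed by stop solution. Fluorescence read at ex 560/em 590 nm.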

MCF7 [4] = test: Cytotoxicity against human MCF7 cells assessed as decrease in cell viability after 24 hrs by LDH release assay; type: functional, cell-based; method in brief: as §2
KB 3-1 = test: Antiproliferative activity against human KB-3-1 cells after 48 hrs by MTT assay; type: functional, cell-based
Homo sapiens = organism: Homo sapiens; test: Antiproliferative activity against human KB/CP4 cells after 48 hrs by MTT assay; type: functional, cell-based
H22 = test: Antitumor activity against […] cells xenografted in ICR mouse assessed as inhibition of tumor volume at 20 mg/kg, iv qd administered for 14 consecutive days measured every 2 days relative to control; type: functional; conditions: 14 days
Method in brief: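 Male ICR mice, five weeks old, implanted s.c. in the right flank with 1 × 10^6 H22 cells. After 7 days, randomised into groups of eight. Given i.v. once daily for 14 days, 10 or 20 mg/kg in 10% DMF/2% poloxamer/88% saline; negative controls received 0.9% saline i.v., positive control 20 mg/kg oridonin. Body weight and tumour volume (L × W²/2) recorded every 2 days. Tumours excised and weighed at sacrifice; inhibition (%) = (1 − treated/control mean tumour weight) × 100.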

Row | Compound | IC50 (MGC-803) [µM] | IC50 (MCF7 [1]) [µM] | IC50 (Bel-7402 [2]) [µM] | IC50 (K562) [µM] | Activity (Bel-7402 [3]) | Activity (MCF7 [4]) | Activity (KB 3-1) | Activity (Homo sapiens) | inhibition in vivo at 20 mg/kg (H22) [%]
1 | C=C1C(=O)[C@@]23C(=O)OC[C@]4([C@@H](OS(C)(=O)=O)CCC(C)(C)[C@H]4C=O)[C@@H]2CC[C@@H]1[C@H]3O | > 10 | > 10 | > 10 | > 10 | – | – | – | – | –
2 | C=C1C(=O)[C@@]23C(=O)OC[C@]4([C@@H](OS(C)(=O)=O)CCC(C)(C)[C@H]4C=O)[C@@H]2CC[C@@H]1[C@H]3OC(=O)CCCC | 3.2 | 3.7 | 2.2 | 4.5 | – | – | – | – | –
3 | C=C1C(=O)[C@@]23C(=O)OC[C@]4([C@@H]5O[C@@H]5CC(C)(C)[C@H]4C=O)[C@@H]2CC[C@@H]1[C@H]3O | > 10 | > 10 | 4.6 | > 10 | – | – | – | – | –
4 | C=C1C(=O)[C@@]23C(=O)OC[C@]4([C@@H](OS(C)(=O)=O)CCC(C)(C)[C@H]4C=O)[C@@H]2CC[C@@H]1[C@H]3OC(=O)c1ccc(F)cc1 | 4.5 | 5.5 | 3.1 | 6.2 | – | – | – | – | –
5 | C=C1C(=O)[C@@]23C(=O)OC[C@]4(C=CCC(C)(C)[C@H]4C=O)[C@@H]2CC[C@@H]1[C@H]3OC(=O)c1cccc(C)c1 | 2.4 | 1.1 | 3.6 | 0.55 | – | – | – | – | –
6 | C=C1C(=O)[C@@]23C(=O)OC[C@]4(C=CCC(C)(C)[C@H]4C=O)[C@@H]2CC[C@@H]1[C@H]3OC(=O)c1ccc([N+](=O)[O-])cc1 | 7.3 | 6.4 | > 10 | 1 | – | – | – | – | –
7 | C=C1C(=O)[C@]23[C@H](O)[C@H]1CC[C@H]2[C@@]12CO[C@@]3(O)[C@@H](O)[C@@H]1C(C)(C)CC[C@@H]2OS(C)(=O)=O | 3.9 | 3.9 | 2.7 | 3.2 | – | – | – | – | –
8 | C=C1C(=O)[C@@]23C(=O)OC[C@]4(C=CCC(C)(C)[C@H]4C=O)[C@@H]2CC[C@@H]1[C@H]3O | 3 | 6.4 | 2.5 | 4.2 | inactive | inactive | Active | Active | –
9 | C=C1C(=O)[C@@]23C(=O)OC[C@]4(C=CCC(C)(C)[C@H]4C=O)[C@@H]2CC[C@@H]1[C@H]3OC(=O)/C=C/c1cccc([N+](=O)[O-])c1 | 2.9 | 2.2 | 5.1 | 1.4 | – | – | – | – | –
10 | C=C1C(=O)[C@@]23C(=O)OC[C@]4(C=CCC(C)(C)[C@H]4C=O)[C@@H]2CC[C@@H]1[C@H]3OC(C)=O | 0.95 | 1 | 0.57 | 0.63 | – | – | – | – | –
11 | C=C1C(=O)[C@@]23C(=O)OC[C@]4([C@@H](OS(C)(=O)=O)CCC(C)(C)[C@H]4C=O)[C@@H]2CC[C@@H]1[C@H]3OC(=O)c1ccco1 | 3.4 | 2.9 | 1.1 | 1.7 | – | – | – | – | –
12 | C=C1C(=O)[C@@]23C(=O)OC[C@]4(C=CCC(C)(C)[C@H]4C=O)[C@@H]2CC[C@@H]1[C@H]3OC(=O)c1cnccn1 | 2.8 | 3.5 | 1.3 | 2.9 | – | – | – | – | –
13 | C=C1C(=O)[C@@]23C(=O)OC[C@]4(C=CCC(C)(C)[C@H]4C=O)[C@@H]2CC[C@@H]1[C@H]3OS(C)(=O)=O | 2.8 | 2 | 1.3 | 1.9 | – | – | – | – | –
14 | C=C1C(=O)[C@@]23C(=O)OC[C@]4(C=CCC(C)(C)[C@H]4C=O)[C@@H]2CC[C@@H]1[C@H]3OC(=O)CC | 7.3 | 3.4 | 7.1 | 1.2 | – | – | – | – | –
15 | C=C1C(=O)[C@]23[C@H](O)[C@H]1CC[C@H]2[C@@]12CO[C@]3(O)[C@@H](O)[C@@H]1C(C)(C)CC[C@@H]2O [ORIDONIN] | 4.5 | 9.1 | > 10 | 5.1 | – | – | – | – | 51.2
16 | C=C1C(=O)[C@@]23C(=O)OC[C@]4([C@@H](OS(C)(=O)=O)CCC(C)(C)[C@H]4C=O)[C@@H]2CC[C@@H]1[C@H]3OS(C)(=O)=O | 8.8 | 9.5 | 3.8 | 1.2 | – | – | – | – | –
17 | C=C1C(=O)[C@@]23C(=O)OC[C@]4(C=CCC(C)(C)[C@H]4C=O)[C@@H]2CC[C@@H]1[C@H]3OC(=O)CCCC | 4.3 | 3.3 | 2.2 | 5.5 | – | – | – | – | –
18 | C=C1C(=O)[C@@]23C(=O)OC[C@]4(C=CCC(C)(C)[C@H]4C=O)[C@@H]2CC[C@@H]1[C@H]3OC(=O)/C=C/c1ccccc1 | 0.95 | 1.5 | 1.5 | 1.3 | – | – | – | – | –
19 | C=C1C(=O)[C@@]23C(=O)OC[C@]4(C=CCC(C)(C)[C@H]4C=O)[C@@H]2CC[C@@H]1[C@H]3OC(=O)c1ccco1 | 1.3 | 1.2 | 0.84 | 0.78 | – | – | – | – | –
